Source: ChEMBL document CHEMBL3045743, “Synthesis and herbicidal activity of isoindoline-1,3-dione substituted benzoxazinone derivatives containing a carboxylic ester group” (J Agric Food Chem, 2009)

Key:
Echinochloa crus-galli = assay: Pre-emergence herbicidal activity against Echinochloa crus-galli (barnyard grass) assessed as growth inhibition at 15 g.a.i./ha applied 24 hr after seeds were sown measured after 15 days; type: functional; details: read-out: GI
Summary of the method: (§1)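 Weeds sown 5 mm deep in pots of greenhouse clay soil (pH 6.5, 37.5% clay, CEC 12.9 cmol/kg) and grown at 22-25 °C. Water-diluted formulation was applied pre-emergence 24 h after sowing. Untreated and DMF solvent controls were included. Growth inhibition was visually rated in % against untreated controls after 15 days, as the mean of triplicates.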

Arachis hypogaea [1] = assay: Phytotoxicity against Arachis hypogaea (peanut) assessed as growth inhibition at 150 g.a.i/ha pre-emergent application measured after 15 days by greenhouse crop selectivity assay; type: organism-based; details: in vivo, other, 360 h
Summary of the method: (§2)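 Pre-emergence greenhouse crop selectivity test on pot-grown plants in clay soil (pH 6.5, 1.7% organic matter, 37.5% clay, CEC 12.9 cmol/kg). Stock solutions were diluted with water and applied at 300, 150, 75 or 37.5 g a.i./ha, in triplicate. After 15 days, phytotoxicity was scored visually against untreated controls as % crop growth inhibition, averaged over the triplicates.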

Digitaria sanguinalis [2] = assay: Post-emergence herbicidal activity against Digitaria sanguinalis (hairy crabgrass) assessed as growth inhibition at 75 g.a.i./ha applied at one-leaf stage measured after 15 days; type: functional; details: 360 h, read-out: GI
Summary of the method: (§3)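 Pot-grown weeds sown 5 mm deep in greenhouse clay soil (pH 6.5, 1.7% organic matter, CEC 12.9 cmol/kg) at 22-25 °C. Stock diluted with water and sprayed post-emergence: dicots at 2-leaf stage, monocots at 1-leaf stage. Untreated and DMF solvent controls were included. % growth inhibition was scored visually versus untreated controls after 15 days. Triplicates averaged.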

Amaranthus spinosus [3] = assay: Pre-emergence herbicidal activity against Amaranthus spinosus assessed as growth inhibition at 15 g.a.i./ha applied 24 hr after seeds were sown measured after 15 days; type: functional; details: read-out: GI; summary of the method: as §1
[4] = Phytotoxicity against Triticum aestivum (wheat) assessed as growth inhibition at 75 g.a.i/ha pre-emergent application measured after 15 days by greenhouse crop selectivity assay; type: organism-based; details: in vivo, 75 g.a.i/ha, read-out: GI; summary of the method: as §2
Setaria viridis [5] = assay: Post-emergence herbicidal activity against Setaria viridis (green foxtail) assessed as growth inhibition at 75 g.a.i./ha applied at one-leaf stage measured after 15 days; type: functional; details: 360 h, read-out: GI; summary of the method: as §3
Arachis hypogaea [6] = assay: Phytotoxicity against Arachis hypogaea (peanut) assessed as growth inhibition at 300 g.a.i/ha pre-emergent application measured after 15 days by greenhouse crop selectivity assay; type: organism-based; details: in vivo, other, 360 h; summary of the method: as §2
[7] = system: Brassica rapa subsp. oleifera; assay: Phytotoxicity against Brassica rapa subsp. oleifera assessed as growth inhibition at 75 g.a.i/ha pre-emergent application measured after 15 days by greenhouse crop selectivity assay; type: functional; details: pre-emergence, 360 h, read-out: GI
Summary of the method: (§4)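 Pot-grown crop in greenhouse clay soil (pH 6.5, 1.7% organic matter, 37.5% clay, CEC 12.9 cmol/kg). Stock diluted with water and applied pre-emergence at 300, 150, 75 or 37.5 g a.i./ha. Cultivated 15 days, then phytotoxicity scored visually as % growth inhibition versus untreated controls. Triplicate treatments, averaged.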

Amaranthus spinosus [8] = assay: Post-emergence herbicidal activity against Amaranthus spinosus assessed as growth inhibition at 37.5 g.a.i./ha applied at two-leaf stage measured after 15 days; type: functional; details: 360 h, read-out: GI; summary of the method: as §3
Zea mays [9] = assay: Phytotoxicity against Zea mays (maize) assessed as growth inhibition at 150 g.a.i/ha pre-emergent application measured after 15 days by greenhouse crop selectivity assay; type: organism-based; details: in vivo, other, 360 h; summary of the method: as §2
Amaranthus = assay: Post-emergence herbicidal activity against Amaranthus ascendens assessed as growth inhibition at 75 g.a.i./ha applied at two-leaf stage measured after 15 days; type: functional; details: 360 h, read-out: GI; summary of the method: as §3
Chenopodium album [10] = assay: Pre-emergence herbicidal activity against Chenopodium album assessed as growth inhibition at 37.5 g.a.i./ha applied 24 hr after seeds were sown measured after 15 days; type: functional; details: read-out: GI; summary of the method: as §1
Amaranthus spinosus [11] = assay: Post-emergence herbicidal activity against Amaranthus spinosus assessed as growth inhibition at 7.5 g.a.i./ha applied at two-leaf stage measured after 15 days; type: functional; details: 360 h, read-out: GI; summary of the method: as §3
Amaranthus spinosus [12] = assay: Pre-emergence herbicidal activity against Amaranthus spinosus assessed as growth inhibition at 7.5 g.a.i./ha applied 24 hr after seeds were sown measured after 15 days; type: functional; details: read-out: GI; summary of the method: as §1
Digitaria sanguinalis [13] = assay: Post-emergence herbicidal activity against Digitaria sanguinalis (hairy crabgrass) assessed as growth inhibition at 7.5 g.a.i./ha applied at one-leaf stage measured after 15 days; type: functional; details: 360 h, read-out: GI; summary of the method: as §3
Zea mays [14] = assay: Phytotoxicity against Zea mays (maize) assessed as growth inhibition at 75 g.a.i/ha pre-emergent application measured after 15 days by greenhouse crop selectivity assay; type: organism-based; details: in vivo, other, 360 h; summary of the method: as §2
Setaria viridis [15] = assay: Pre-emergence herbicidal activity against Setaria viridis (green foxtail) assessed as growth inhibition at 75 g.a.i./ha applied 24 hr after seeds were sown measured after 15 days; type: functional; details: read-out: GI
Summary of the method: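 Preliminary pre-emergence screen at a single rate of 75 g a.i./ha. Stock diluted with water and sprayed on greenhouse pots 24 h after seeds were sown 5 mm deep in clay soil (pH 6.5, 1.7% organic matter); grown at 22-25 °C. Untreated and DMF solvent controls included; triplicate. Visual % growth inhibition vs untreated after 15 days, averaged and banded (>80% top band).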

Chenopodium album [16] = assay: Pre-emergence herbicidal activity against Chenopodium album assessed as growth inhibition at 7.5 g.a.i./ha applied 24 hr after seeds were sown measured after 15 days; type: functional; details: read-out: GI; summary of the method: as §1
[17] = system: Brassica rapa subsp. oleifera; assay: Phytotoxicity against Brassica rapa subsp. oleifera assessed as growth inhibition at 7.5 to 60 g.a.i/ha post-emergent application measured after 15 days by greenhouse crop selectivity assay; type: organism-based; details: in vivo, other, 360 h
Summary of the method: (§5)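 Postemergence crop selectivity test on pot-grown plants in a greenhouse, in clay soil (pH 6.5, 1.7% organic matter, CEC 12.9 cmol/kg). Stock was diluted with water and sprayed at 60, 30, 15 or 7.5 g a.i./ha, in triplicate. Growth inhibition was rated visually against untreated controls after 15 days and given as the triplicate mean percentage.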

[18] = Phytotoxicity against Gossypium (cotton) assessed as growth inhibition at 300 g.a.i/ha pre-emergent application measured after 15 days by greenhouse crop selectivity assay; type: organism-based; details: in vivo, 300 g.a.i/ha, read-out: GI; summary of the method: as §2
Glycine max = assay: Phytotoxicity against Glycine max (soybean) assessed as growth inhibition at 37.5 g.a.i/ha pre-emergent application measured after 15 days by greenhouse crop selectivity assay; type: organism-based; details: in vivo, other, 360 h; summary of the method: as §2
Arachis hypogaea [19] = assay: Phytotoxicity against Arachis hypogaea (peanut) assessed as growth inhibition at 7.5 to 60 g.a.i/ha post-emergent application measured after 15 days by greenhouse crop selectivity assay; type: organism-based; details: in vivo, other, 360 h; summary of the method: as §5
Amaranthus spinosus [20] = assay: Pre-emergence herbicidal activity against Amaranthus spinosus assessed as growth inhibition at 37.5 g.a.i./ha applied 24 hr after seeds were sown measured after 15 days; type: functional; details: read-out: GI; summary of the method: as §1
[21] = system: Brassica rapa subsp. oleifera; assay: Phytotoxicity against Brassica rapa subsp. oleifera assessed as growth inhibition at 300 g.a.i/ha pre-emergent application measured after 15 days by greenhouse crop selectivity assay; type: functional; details: pre-emergence, 360 h, read-out: GI; summary of the method: as §4
Chenopodium album [22] = assay: Post-emergence herbicidal activity against Chenopodium album assessed as growth inhibition at 37.5 g.a.i./ha applied at two-leaf stage measured after 15 days; type: functional; details: 360 h, read-out: GI; summary of the method: as §3
Abutilon theophrasti = assay: Post-emergence herbicidal activity against Abutilon theophrasti (velvetleaf) assessed as growth inhibition at 7.5 g.a.i./ha applied at two-leaf stage measured after 15 days; type: functional; details: 360 h, read-out: GI; summary of the method: as §3

Compound	inhibition of growth at 15 g/ha (Echinochloa crus-galli) [%]	growth inhibition (GI) (Arachis hypogaea [1])	inhibition of growth at 75 g/ha (Digitaria sanguinalis [2]) [%]	inhibition of growth at 15 g/ha (Amaranthus spinosus [3]) [%]	inhibition at 360 h [4] [%]	inhibition of growth at 75 g/ha (Setaria viridis [5]) [%]	growth inhibition (GI) (Arachis hypogaea [6])	inhibition of growth at 75 g/ha [7] [%]	inhibition of growth at 37.5 g/ha (Amaranthus spinosus [8]) [%]	inhibition of growth at 75 g/ha (Amaranthus) [%]	inhibition of growth at 37.5 g/ha (Chenopodium album [10]) [%]	inhibition of growth at 7.5 g/ha (Amaranthus spinosus [11]) [%]	inhibition of growth at 7.5 g/ha (Amaranthus spinosus [12]) [%]	inhibition of growth at 7.5 g/ha (Digitaria sanguinalis [13]) [%]	inhibition of growth at 75 g/ha (Setaria viridis [15]) [%]	inhibition of growth at 7.5 g/ha (Chenopodium album [16]) [%]	Activity [17]	inhibition at 360 h [18] [%]	growth inhibition (GI) (Glycine max)	Activity (Arachis hypogaea [19])	further results
COC(=O)C(C)N1C(=O)C(C)Oc2cc(F)c(N3C(=O)C4=C(CCCC4)C3=O)cc21 (stereo not given)	10	Not Active	> 80	100	> 10	> 80	Not Active	> 10	100	> 80	100	100	100	10	> 80	100	Toxic	> 10	Not Active	Toxic	growth inhibition (GI) (Zea mays [9]): Not Active; growth inhibition (GI) (Zea mays [14]): Not Active; inhibition of growth at 37.5 g/ha (Amaranthus spinosus [20]): 100%; inhibition of growth at 300 g/ha [21]: > 10%; inhibition of growth at 37.5 g/ha (Chenopodium album [22]): 100%; inhibition of growth at 7.5 g/ha (Abutilon theophrasti): 100%
C#CCN1C(=O)COc2cc(F)c(N3C(=O)C4=C(CCCC4)C3=O)cc21 [FLUMIOXAZIN]	50	Not Active	> 80	100	> 10	> 80	Not Active	> 10	100	> 80	100	100	100	80	> 80	100	Toxic	> 10	Not Active	Toxic	inhibition of growth at 37.5 g/ha (Amaranthus spinosus [20]): 100%; inhibition of growth at 300 g/ha [21]: > 10%; inhibition of growth at 37.5 g/ha (Chenopodium album [22]): 100%; inhibition of growth at 7.5 g/ha (Abutilon theophrasti): 100%
